Assay [1] deals with T1, Fatty-acid amide hydrolase 1 (Rattus norvegicus, UniProt P97612).
T1 sequence (P97612 whole entry): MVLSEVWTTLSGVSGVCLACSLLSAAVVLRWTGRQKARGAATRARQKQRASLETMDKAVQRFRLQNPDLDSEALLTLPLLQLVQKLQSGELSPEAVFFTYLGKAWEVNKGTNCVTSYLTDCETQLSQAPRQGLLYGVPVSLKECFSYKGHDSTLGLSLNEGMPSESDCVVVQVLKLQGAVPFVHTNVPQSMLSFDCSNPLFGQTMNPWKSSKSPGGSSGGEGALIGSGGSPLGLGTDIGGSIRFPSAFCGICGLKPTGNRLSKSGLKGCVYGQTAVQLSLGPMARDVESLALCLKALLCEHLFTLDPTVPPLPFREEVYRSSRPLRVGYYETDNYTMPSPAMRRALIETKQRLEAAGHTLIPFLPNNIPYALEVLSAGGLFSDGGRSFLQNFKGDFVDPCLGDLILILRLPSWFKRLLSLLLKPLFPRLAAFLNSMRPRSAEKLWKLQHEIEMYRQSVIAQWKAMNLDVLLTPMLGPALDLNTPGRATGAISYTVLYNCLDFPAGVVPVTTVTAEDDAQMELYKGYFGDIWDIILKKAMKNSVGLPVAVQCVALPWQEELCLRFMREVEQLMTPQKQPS
Nature of the assay: Inhibition of FAAH in Wistar rat brain assessed as by liquid scintillation counting. In a few lines: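 Rat cerebrum homogenate (8-week male Wistar, whole brain minus cerebellum, 10,000g supernatant in 0.1 M K phosphate pH 7.4) as enzyme, 18 µg protein. Preincubated with compound 10 min at 37 °C, then 2 μM [³H]AEA (ethanolamine 1-³H) added for 10 min at 37 °C. Buffer has 0.5% BSA, DMSO up to 5%. Stopped with EtOAc. Aqueous [³H]ethanolamine counted. Three independent experiments in duplicate; IC50 by nonlinear regression.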

Assay [2] concerns the target T2, Monoglyceride lipase (Rattus norvegicus) (UniProt Q8R431).
T2 sequence (whole entry): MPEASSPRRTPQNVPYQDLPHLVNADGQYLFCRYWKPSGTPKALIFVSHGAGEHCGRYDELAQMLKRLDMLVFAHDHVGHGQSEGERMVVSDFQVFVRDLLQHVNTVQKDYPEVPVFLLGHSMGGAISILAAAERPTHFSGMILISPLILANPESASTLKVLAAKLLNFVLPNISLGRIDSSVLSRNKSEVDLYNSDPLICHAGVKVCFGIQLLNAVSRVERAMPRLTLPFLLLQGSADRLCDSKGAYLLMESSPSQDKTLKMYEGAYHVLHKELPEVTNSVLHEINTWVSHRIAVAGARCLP
Nature of the assay: Inhibition of MGL in Wistar rat cerebellar membrane at 100 uM by reversed-phase HPLC relative to control. The following applies: Cerebellum. The class given is cell membranes. In a few lines: (§1)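 Cerebellar membranes from 4-week male Wistar rats. 10 µg protein preincubated with compound 30 min at 25 °C in Tris-HCl pH 7.4, EDTA, 0.5% BSA, 1.25% DMSO. Incubation 90 min at 25 °C with 5 µg protein and 50 μM 2-AG (100 mM NaCl, 5 mM MgCl₂). Stopped with acidified acetonitrile at 0 and 90 min. Arachidonic acid by C18 HPLC, UV 211 nm. Activity as % of control, n = 2.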

The target in assay [3] is T3, Monoglyceride lipase (Homo sapiens) (UniProt Q99685).
T3 sequence (whole entry): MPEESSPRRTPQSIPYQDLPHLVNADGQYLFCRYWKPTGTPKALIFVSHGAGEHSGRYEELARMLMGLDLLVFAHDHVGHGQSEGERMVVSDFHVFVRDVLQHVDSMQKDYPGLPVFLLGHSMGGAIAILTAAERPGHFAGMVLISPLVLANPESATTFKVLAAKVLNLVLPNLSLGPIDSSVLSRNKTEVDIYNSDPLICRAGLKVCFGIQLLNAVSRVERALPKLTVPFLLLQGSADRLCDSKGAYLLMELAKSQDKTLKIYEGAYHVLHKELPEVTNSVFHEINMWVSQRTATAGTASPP
Nature of the assay: Inhibition of human recombinant MGL by liquid scintillation counting. Conditions: concentration not given here. Summed up:
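hrMGL preincubated with compound 10 min at 37 °C in 50 mM Tris-HCl pH 7.4, 1 mM EDTA, 0.5% BSA, DMSO ≤5%. Then [³H]2-oleoylglycerol (glycerol-1,2,3-³H) added to 50 μM final for 10 min at 37 °C. Stopped with EtOAc. Aqueous-phase [³H]glycerol counted by liquid scintillation.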

The target of assay [4] is T2, Monoglyceride lipase (Rattus norvegicus). Nature of the assay: Inhibition of MGL in Wistar rat cerebellar membrane at 1 uM by reversed-phase HPLC relative to control. The class given is cell membranes. The following applies: Cerebellum. In a few lines: as §1

This note sets out measurements from ChEMBL document CHEMBL1154092, “Chiral 3-(4,5-dihydrooxazol-2-yl)phenyl alkylcarbamates as novel FAAH inhibitors: Insight into FAAH enantioselectivity by molecular docking and interaction fields” (Eur J Med Chem, 2009).

Structures are written as SMILES.

Take `C[C@H]1COC(c2cccc(OC(=O)NC3CCCC3)c2)=N1`: the IC50 in assay [1] is 110 nM. In assay [2], this compound came in with an inhibition of 28%.

As to `CCCNC(=O)Oc1cccc(-c2nc3ccccc3o2)c1`, the IC50 in assay [1] turned out to be 3000 nM. Further, the inhibition in assay [2] worked out at 26%.

For `COC(=O)[C@H]1COC(c2cccc(OC(=O)NC3CCCCC3)c2)=N1`, the IC50 in assay [1] stood at 90 nM. For the same compound, in assay [2], the inhibition came out at 35%.

`C[C@@H]1COC(c2cccc(OC(=O)NC3CCCCC3)c2)=N1`: the IC50 in assay [1] worked out at 16 nM. The same compound had an inhibition in assay [2] of 16%.

Consider `CC1(C)COC(c2cccc(OC(=O)NC3CCCCC3)c2)=N1`, for which the IC50 in assay [1] is 46 nM. In assay [2], this compound came in with an inhibition of 20%.

Take `CC1(C)COC(c2cccc(OC(=O)NC3CCCC3)c2)=N1`: in assay [1], the IC50 is 65 nM. In addition, the inhibition in assay [2] stood at 28%.

For the compound `O=C(NC1CCCCC1)Oc1cccc(C2=N[C@@H](Cc3ccccc3)CO2)c1`, the IC50 in assay [1] amounted to 2100 nM. In assay [2], this compound returned an inhibition of 17%.

Turning to `CCCNC(=O)Oc1cccc(-c2nc3ncncc3o2)c1`, the inhibition in assay [3] was found to be 18%. Moreover, the IC50 in assay [1] is 4500 nM.

For the compound `O=C(NC1CCCCC1)Oc1cccc(C2=NCCO2)c1`, the IC50 in assay [1] is 1.2 nM. The inhibition in assay [2] amounted to 22%.

In the case of `C[C@H]1COC(c2cccc(OC(=O)NC3CCCCC3)c2)=N1`, in assay [1], the IC50 is 51 nM. The inhibition in assay [2] came to 28%.

`COC(=O)[C@@H]1COC(c2cccc(OC(=O)NC3CCCCC3)c2)=N1`: the IC50 in assay [1] was found to be 9.4 nM. In assay [2], the inhibition is 25%.

On to `O=C(NC1CCCCC1)Oc1cccc(C2=N[C@@H](Cc3c[nH]c4ccccc34)CO2)c1`, for which the IC50 in assay [1] worked out at 1900 nM. Moreover, in assay [2], the inhibition came to 25%.

`CCCNC(=O)Oc1cccc(-c2nc3ncccc3o2)c1`: the IC50 in assay [1] turned out to be 680 nM. In assay [2], this compound registered an inhibition of 29%.

In assay [4], `O=C(NC1CCCC1)Oc1cccc(C2=NCCO2)c1` gave an inhibition of 10%. Moreover, the IC50 in assay [1] came to 13 nM.

Consider `C[C@H]1CN=C(c2cccc(OC(=O)NC3CCCCC3)c2)O1`, for which, in assay [3], the inhibition turned out to be 14%. Moreover, in assay [1], the IC50 was 6.8 nM.

As for `CCCNC(=O)Oc1cccc(C2=NCCO2)c1`, the IC50 in assay [1] stood at 33 nM. This compound also returned an inhibition in assay [2] of 32%.

Turning to `O=C(NC1CCCCC1)Oc1cccc(C2=N[C@H](Cc3ccccc3)CO2)c1`, the IC50 in assay [1] is 590 nM. This compound also showed an inhibition in assay [2] of 14%.

In the case of `C[C@@H]1CN=C(c2cccc(OC(=O)NC3CCCCC3)c2)O1`, in assay [3], the inhibition is 13%. For the same compound, in assay [1], the IC50 worked out at 73 nM.

Usually IC50 stands for the concentration needed to halve the response being measured. The inhibition is the share of the control response that was lost under treatment.
